Assay results gathered from unrelated publications.
Lines come from different studies, so protocols differ.
Target: Histamine H1 receptor (HRH1, Homo sapiens, UniProt P35367)

N#Cc1cc(Cn2c(N3CCCC3)nc3ccccc32)ccc1F — inhibition (ligand displacement; 10 µM): 73%
CN(C)CCOC1c2ccccc2CCc2ccccc21 — kon (binding): 1.1e+06 M⁻¹ s⁻¹
CCCNc1nc2ccccc2n1Cc1ccc(Cl)cc1 — inhibition (ligand displacement; 10 µM): 97.8%
O=C(c1ccc(F)cc1)N(Cc1ccccc1)C1CCCCC1 — inhibition (cell-free assay; 10 µM): 23%
CN1CCC(=C2c3ccccc3CCc3cccnc32)CC1 — koff (binding): 0.000147 s⁻¹
CC(C)(C)OC(=O)N1CCCC1CNC1CCC(c2cc(F)ccc2F)(S(=O)(=O)c2ccc(Cl)cc2)CC1 (centres unmarked) — inhibition (cell-free assay; 10 µM): 25.6%
CN(C)CCOC1c2ccccc2C=Cc2ccccc21 — kon (binding): 833000 M⁻¹ s⁻¹
CN1CCN(CCCOc2ccc(=O)n(-c3ccc(Cl)c(Cl)c3)n2)CC1 — inhibition (ligand displacement; 1 µM): 40.7%
CCN(CC)c1ccc(C2Nc3ccc(C(=O)c4ccccc4)cc3NC3=C2C(=O)CC(C)(C)C3)cc1 (centres unmarked) — inhibition (ligand displacement, radioligand; 10 µM): 40%
CCN(Cc1ccccc1C(F)(F)F)C(=O)C1CCN(S(=O)(=O)c2ccc3[nH]ncc3c2)CC1 — inhibition (ligand displacement, radioligand; 10 µM): 26%
COc1ccc(-n2nc(OCCCN3CCCCC3)ccc2=O)cc1 — inhibition (ligand displacement; 1 µM): 16.7%
CN1CCC(C2c3ccccc3C=Cc3ccccc32)CC1 — koff (binding): 0.00035 s⁻¹
Ic1cccc2cnccc12 — inhibition (ligand displacement, radioligand; 10 µM): 0%
CN1CCN(C2c3ccccc3CCc3ccccc32)CC1 — koff (binding): 0.002 s⁻¹
Oc1cccc(Nc2nc(-c3ccc(F)cc3F)cs2)c1 — inhibition (cell-free assay; 10 µM): -19.9%
C[C@H](NC(=O)Nc1cc2[nH]ncc2c(CO)n1)c1ccccn1 — inhibition (cell-free assay; 10 µM): 4.18%
O=C1N=C(N2CCCCN2)S/C1=C\c1ccc(F)cc1O — inhibition (ligand displacement, radioligand; 10 µM): < 10%
